Screens: PubChem BioAssay, several laboratories
hDAT+cocaine = changed human dopamine transporter uptake under cocaine IC80; AID 449768; hit rate 1.3% among 110,000; LLC-PK1 hDAT cells, [14C]-dopamine uptake with cocaine IC80; actives deviate in either direction; B-score at 10 µM;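 active = Z score or B-score, a plate-position-corrected score, falls beyond the plate's 99.7% confidence bounds, in either direction; inactive = both scores lie inside the 99.7% bounds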;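 also: scored against the spread of the other compound wells on the same plate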
Target sequence (Q01959 whole entry, looked up): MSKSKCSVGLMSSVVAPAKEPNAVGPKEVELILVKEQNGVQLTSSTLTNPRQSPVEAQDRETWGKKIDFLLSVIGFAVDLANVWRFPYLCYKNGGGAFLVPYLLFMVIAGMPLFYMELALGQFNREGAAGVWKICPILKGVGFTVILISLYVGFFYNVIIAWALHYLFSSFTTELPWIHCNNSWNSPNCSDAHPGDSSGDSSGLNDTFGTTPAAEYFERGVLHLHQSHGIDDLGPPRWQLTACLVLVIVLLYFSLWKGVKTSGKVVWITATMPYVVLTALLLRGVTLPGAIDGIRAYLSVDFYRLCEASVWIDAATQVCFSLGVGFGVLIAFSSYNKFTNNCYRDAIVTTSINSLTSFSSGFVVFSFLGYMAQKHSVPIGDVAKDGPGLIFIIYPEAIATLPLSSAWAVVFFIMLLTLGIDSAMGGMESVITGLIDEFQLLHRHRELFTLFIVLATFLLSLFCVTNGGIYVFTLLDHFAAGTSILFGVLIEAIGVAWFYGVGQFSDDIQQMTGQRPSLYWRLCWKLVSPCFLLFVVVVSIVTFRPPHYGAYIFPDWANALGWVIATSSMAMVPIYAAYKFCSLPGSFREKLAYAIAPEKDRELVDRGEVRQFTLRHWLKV
M1 agonist = activates the M1 muscarinic receptor; CHO-M1 cells, Fluo-4 calcium fluorescence, agonist mode; active compounds read high; B-score at 10 µM; hit rate 3% among 64,000;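 active = fluorescence rise, raw or as B-score row- and column-corrected plate score, outside the 99.7% band of its plate's samples, either direction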
HEK293 NFkB inh = inhibitors of the PMA/ionomycin-induced NF-kB reporter in HEK293 cells. HEK-293 NF-kB luciferase reporter, luminescence. inhibition, % at 3 µM. hit rate 0.21% among 62,000. AID 465;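 active = inhibition above the mean of all tested compounds plus 3 SD, cut at about 40% in these data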;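 also: 0% = stimulated DMSO wells and 100% = 10 µM reference inhibitor 5653914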
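Timing: 1 h pretreatment, 16 h stimulation, 37 °C; system: HEK-293 cells with stable firefly luciferase reporter driven by four HIV NF-kB elements; doses: 3 µM once, 0.30% DMSO; measured by: luciferase luminescence; control set: DMSO and 10 µM reference inhibitor; repeats: single test; reagent: PMA plus ionomycin mix as NF-kB-activating stimulus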
D1 mod = D1 dopamine receptor (human) allosteric modulation | P21728 | HEK293 D1, CRE-luciferase, dopamine EC30 potentiation; actives deviate in either direction | B-score at 10 µM | hit rate 5.9% among 58,000;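 active = luminescence count or its row- and column-corrected plate score outside the 99.7% band of the plate's sample wells, on either side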
M1 antagonist = blocks the rat M1 muscarinic receptor response to acetylcholine; CHO-M1 cells, Fluo-4 calcium, ACh EC80 antagonist mode; active compounds read low; B-score at 10 µM; hit rate 3.4% among 64,000; AID 628;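 active = calcium fluorescence response, raw or row-and-column corrected B-score, differing from the plate sample mean either way at a set confidence level, mostly lower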
BAP1 inh = inhibitors of human BAP1 deubiquitinase. recombinant BAP1, Ub-AMC hydrolysis fluorescence kinetic; active compounds read low. calls only at 20 µM. hit rate 0.48% among 72,000. AID 436;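 active = activity remaining at or below 50% of control, provided the compound also passes the data quality filters; inactive = the rest, including low values that fail the filters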;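 also: 100% = DMSO wells rate and 0% = substrate alone blank rate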
D1 mod confirm = confirmation of human D1 dopamine receptor allosteric modulators; shares compounds with D1 mod; HEK293 D1 CRE-luciferase, dopamine EC30 potentiation; active compounds read high; luminescence at 10 µM; hit rate 88% among 2,200; AID 642;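 active = luminescence in either of two replicates above the same-plate mean plus 3 SD of the low-dose dopamine control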
D1 ag no DA = activates D1 CRE-luciferase signal without dopamine present | HEK293 D1 CRE-luciferase, luminescence, no dopamine; active compounds read high | shares compounds with D1 mod | luminescence at 10 µM | hit rate 0.8% among 1,900; in the data active = luminescence above about 3900
Isoprot counter = isoproterenol response counter-screen activity for D1 modulators; calls only at 10 µM; hit rate 63% among 2,200; HEK293 D1 CRE-luciferase, isoproterenol EC30 counter-screen; shares compounds with D1 mod; AID 647;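 active = luminescence in either replicate above plate mean of wells with a partly effective reference agonist dose plus 3 SD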;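 also: isoproterenol raises cAMP through native beta-adrenoceptor Gs so signal bypasses D1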
An asterisk follows results filed as active; i = inactive; · = no result given; + = active, no number. A selection: hits, their analogues and other compounds. The true share with any hit is near 7.2%.

SMILES	hDAT+cocaine	M1 agonist	HEK293 NFkB inh	D1 mod	M1 antagonist	BAP1 inh	D1 mod confirm	D1 ag no DA	Isoprot counter
Clc1ccc(Cc2nn3c(Cn4nnc5ccccc54)nnc3s2)cc1	0.0029	-1	3	5.3*	-0.0037	i	9044*	1448	+
O=c1c(F)cn(C2CCCO2)c(=O)n1Cc1c(F)cccc1Cl (centres undefined)	-0.24	-0.015	-4	6.2*	0.00092	i	8312*	1800	+
Fc1ccc(-c2csc3nnc(SCc4cccnc4)n23)cc1	0.93	0.075	19	17*	0.39	i	26500*	1540	+
Cc1cc2oc(=O)cc(C)c2cc1[N+](=O)[O-]	·	·	·	·	·	i	·	·	·
CC(=O)c1c(O)c2ccccc2oc1=O	·	·	·	·	·	i	·	·	·
COc1ccc(CCNS(=O)(=O)c2cccc(F)c2)cc1OC	0.18	0.15	5	8.1*	-0.032	i	11924*	·	+
Cc1ccc(NC2OCC(O)C(O)C2O)cc1[N+](=O)[O-] (centres undefined)	·	·	·	·	·	i	·	·	·
Fc1ccc(-n2c(-c3ccco3)nc3nc4ccccc4nc32)cc1	0.23	-0.07	7	15*	0.55	·	25288*	1548	+
O=c1[nH]c2c(s1)C(c1ccccc1)C1C3CCC(C3)C1S2 (centres undefined)	-0.03	0.28	16	17*	-0.085	·	21364*	·	+
c1ccc(Cc2nnc3sc(-c4ccncc4)nn23)cc1	1.1	1.2	26	1.6	0.11	i	·	·	·
COc1ccc(CN(C2CCCC2)S(=O)(=O)c2ccc(-n3cnnn3)cc2)cc1OC	1.9	-2.6	7	5.5*	-0.3	i	10040*	1604	i
O=C(Nc1cccnc1)c1ccc(-c2cccc([N+](=O)[O-])c2)o1	·	·	·	·	·	i	·	·	·
CCOc1cc([N+](=O)[O-])cc(C=Nc2cccc(-c3nc4cc(C)ccc4o3)c2)c1O	·	·	·	·	·	i	·	·	·
c1ccc(CSc2nncn2-c2ccccn2)cc1	-0.00076	-0.68	8	7.9*	-1.7	i	12884*	1752	+
Cn1c(=O)n(C)c2cc(S(=O)(=O)NCc3ccco3)ccc21	0.47	0.27	9	2.4*	-0.74	i	5820	1724	i
COc1cccc(Cn2nnc(C(=O)NCc3ccccc3Cl)c2N)c1	0.43	-0.48	7	6.8*	-2.1	i	16056*	1908	+
Cc1c(C(=O)NCc2cccnc2)oc2ccc(S(=O)(=O)N3CCCCC3)cc12	0.3	2.1	7	-0.45	-0.36	i	·	·	·
N#Cc1ccc(C(=O)Nc2nc(-c3ccc(F)cc3)cs2)cc1	·	·	·	·	·	i	·	·	·
CCOC(=O)C1CCCN(C(=O)c2cc(Nc3ccc(OC)cc3OC)nc3ccccc23)C1 (centres undefined)	2	·	·	·	·	·	·	·	·
O=C(c1ccco1)N1CCN(c2nc(C3CC3)nc3sc4c(c23)CCCC4)CC1	0.2	0.79	11	6.9*	0.17	i	15256*	1564	i
N#Cc1c(N2CCN(C(=O)c3ccco3)CC2)nc(-c2ccccc2)c2c1CCCC2	0.38	-0.6	10	2.8*	-0.019	·	13716*	1492	+
C1CCC(c2nn3c(-c4n[nH]c5c4CCC5)nnc3s2)CC1	0.58	-0.16	8	6.3*	0.043	·	15420*	1752	i
Nc1nc(SCC(=O)OCc2ccccc2)[nH]c(=O)c1NC(=O)c1ccco1	0.68	0.46	-2	3.2*	0.028	i	6284*	1856	i
NS(=O)(=O)c1ccc(NC(=O)C2COc3ccccc3O2)cc1 (centres undefined)	0.74	·	·	·	·	·	·	·	·
COc1cccc(-c2nn3c(-c4cc(C)[nH]n4)nnc3s2)c1	-0.36	1	5	3.4*	-0.41	i	6292*	2016	i
SMILES	hDAT+cocaine	M1 agonist	HEK293 NFkB inh	D1 mod	M1 antagonist	BAP1 inh	D1 mod confirm	D1 ag no DA	Isoprot counter
CCCCCOC(=O)C1=C(C)NC2=C(C(=O)CCC2)C1c1cc(OC)c(OC)cc1Br (centres undefined)	·	·	·	·	·	i	·	·	·
COC(=O)CN(C#N)c1nc(NC(C)C)nc(OC)n1	-0.94	·	·	·	·	·	·	·	·
CCOCCCn1cnc2c(c1=O)c1nc3ccccc3nc1n2-c1ccc(C)cc1	1.7	0.68	10	0.22	0.54	·	·	·	·
O=C(CSc1nc(Nc2ccccc2)nc(N2CCOCC2)n1)N1CCc2ccccc21	-1.1	0.16	12	1.2	0.23	·	·	·	·
COc1ccc2cc3cc(C(=O)NCCN4CCc5ccccc5C4)oc3nc2c1	0.41	0.93	14	-1.2	-0.75	i	·	·	·
CCCOc1ccc(OC(=O)c2cccc(C(=O)OC)n2)cc1	·	·	·	·	·	i	·	·	·
COC(=O)c1cn(-c2ccccc2)nc1C(=O)OC	1.3	-0.42	19	18*	0.13	i	20700*	1688	+
COc1cccc(-n2c(SCC(=O)Nc3cc(C)on3)nc3c([nH]c4ccccc43)c2=O)c1	1.9	0.4	6	5.7*	-0.23	i	10104*	1812	+
Cc1nc2oc3c(NCC4CCCO4)ncnc3c2c2c1COC(C)(C)C2 (centres undefined)	2.2	-1.4	20	6.4*	0.36	i	9548*	·	i
O=S(=O)(Nc1nc2ccccc2nc1NCC1CCCO1)c1cccs1 (centres undefined)	1.1	-0.24	4	8.6*	0.15	i	15576*	2020	+
COc1cccc(Cn2nnc3c(=O)[nH]c(C4CCCN(C(=O)c5ccccc5Cl)C4)nc32)c1 (centres undefined)	1.5	2	18	3*	1.7	i	9972*	·	+
Brc1ccc(-c2nn3c(-c4ccco4)nnc3s2)o1	-0.35	0.21	5	4.1*	-0.4	i	10612*	1476	+
COc1ccc(C2c3sc(=O)[nH]c3SC3C4CCC(C4)C23)cc1 (centres undefined)	0.31	-0.036	10	16*	-0.55	·	27840*	1724	+
Cn1cccc1Cc1nnc(SCC(=O)NC2CCCCC2)n1CCc1ccccc1	0.94	0.37	16	1.5*	0.39	i	5188	1520	i
COc1ccc(C2=NOC(C(=O)Nc3cc(Br)ccc3O)C2)cc1OC (centres undefined)	-0.43	-1.3	-20	38*	1.6	i	25996*	1720	+
O=S(=O)(Cc1cc(Oc2ccccc2)nc(-c2ccccc2)n1)c1ccccc1	-0.65	·	·	·	·	·	·	·	·
Ic1cccc2c1N1CCN2CC1	·	·	·	·	·	i	·	·	·
